Where two headings read alike, the source gives them in different places. Marks after values point to notes of the source that are not given here.
Assays:
Oct1+/+ and Oct1-/- mice = experiment: Toxicity study of CDPCP in Oct1+/+ and Oct1-/- mice; format: in vivo, mouse; settings: for Kidney histopathological examination (affected/examined animals) / Liver histopathological examination (affected/examined animals): 24 hr after third i.v. dose; for liver-to-body-weight ratio increase compared with saline-treated mice: 120 mg/kg reduced to 90 mg/kg
Procedure, shortened: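 Male Oct1+/+ and Oct1-/- mice (8 weeks, ≥9 per group) were randomised to saline or test compound. Dosing was by tail vein once weekly ×3 (120 mg/kg initially, later 90 mg/kg). Body weight was recorded three times weekly. Mice were fasted ≥16 h and killed under isoflurane 24 h after the last dose. Measures: serum ALT/AST/ALKP and liver weight. Liver and kidney were fixed in 4% paraformaldehyde, paraffin-embedded and H&E stained; affected/examined animals were counted.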

HEK-MOCK cells = experiment: Cellular accumulation of platinum in HEK-MOCK cells; format: in vitro ADME, human; settings: 10 μM, 1 h
Procedure, shortened: (§1)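 HEK293 cells stably carrying full-length mouse Oct1 cDNA in pcDNA5/FRT, selected with hygromycin B; the human OCT1 line's construct is not described. Cells grown in DMEM H21 with 10% FBS at 37°C, 5% CO2. Exposed to 10 μM test compound in serum-free medium for 1 h, then washed 3× with ice-cold PBS. Digested in 70% nitric acid at 65°C for ≥2.5 h. Pt measured by ICP-MS, normalised to BCA protein.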

[1] = Tissue accumulation of platinum in Oct1+/+ and Oct1-/- mice; format: in vivo, mouse; settings: for Brain Normalized platinum / Heart Normalized platinum / Intestine Normalized platinum / Kidney Normalized platinum / Liver Normalized platinum / Muscle Normalized platinum: divided by plasma concentration
Procedure, shortened: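 Male FVB Oct1+/+ and Oct1-/- mice (8 weeks) were given 8 mg/kg in saline i.v. by tail vein and killed 1 h later. Liver, kidney, heart, lung, brain, intestine, spleen and muscle were snap-frozen. Total Pt was measured by ICP-MS in 10–30 mg tissue and reported as nmol/g tissue; plasma was reported in μM.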

human OCT1 = target: T1, human OCT1 (Homo sapiens, UniProt O15245); experiment: Cellular accumulation of platinum in HEK-hOCT1 cells; format: in vitro ADME; settings: 10 μM, 1 h
T1 sequence (O15245 1-554): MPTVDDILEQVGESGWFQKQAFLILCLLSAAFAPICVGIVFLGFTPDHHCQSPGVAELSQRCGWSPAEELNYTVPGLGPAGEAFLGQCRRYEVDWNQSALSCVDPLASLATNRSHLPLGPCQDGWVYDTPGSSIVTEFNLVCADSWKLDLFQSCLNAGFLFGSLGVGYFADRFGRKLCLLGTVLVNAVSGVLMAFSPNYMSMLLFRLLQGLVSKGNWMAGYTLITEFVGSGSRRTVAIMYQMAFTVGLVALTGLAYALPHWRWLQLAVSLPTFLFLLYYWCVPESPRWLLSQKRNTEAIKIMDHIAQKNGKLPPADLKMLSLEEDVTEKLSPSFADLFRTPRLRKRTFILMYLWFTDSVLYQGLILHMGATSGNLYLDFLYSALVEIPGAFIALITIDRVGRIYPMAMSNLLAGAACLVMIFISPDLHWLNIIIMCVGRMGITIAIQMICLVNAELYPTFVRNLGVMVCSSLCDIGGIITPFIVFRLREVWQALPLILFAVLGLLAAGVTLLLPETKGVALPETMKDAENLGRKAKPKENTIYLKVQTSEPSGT
Procedure, shortened: as §1

[2] = system: primary mouse hepatocytes; format: in vitro ADME
mouse Oct1 = target: T2, mouse Oct1 (Mus musculus, UniProt O08966); experiment: Cellular accumulation of platinum in HEK-mOct1 cells; format: in vitro ADME; settings: 10 μM, 1 h
T2 sequence (O08966 1-556): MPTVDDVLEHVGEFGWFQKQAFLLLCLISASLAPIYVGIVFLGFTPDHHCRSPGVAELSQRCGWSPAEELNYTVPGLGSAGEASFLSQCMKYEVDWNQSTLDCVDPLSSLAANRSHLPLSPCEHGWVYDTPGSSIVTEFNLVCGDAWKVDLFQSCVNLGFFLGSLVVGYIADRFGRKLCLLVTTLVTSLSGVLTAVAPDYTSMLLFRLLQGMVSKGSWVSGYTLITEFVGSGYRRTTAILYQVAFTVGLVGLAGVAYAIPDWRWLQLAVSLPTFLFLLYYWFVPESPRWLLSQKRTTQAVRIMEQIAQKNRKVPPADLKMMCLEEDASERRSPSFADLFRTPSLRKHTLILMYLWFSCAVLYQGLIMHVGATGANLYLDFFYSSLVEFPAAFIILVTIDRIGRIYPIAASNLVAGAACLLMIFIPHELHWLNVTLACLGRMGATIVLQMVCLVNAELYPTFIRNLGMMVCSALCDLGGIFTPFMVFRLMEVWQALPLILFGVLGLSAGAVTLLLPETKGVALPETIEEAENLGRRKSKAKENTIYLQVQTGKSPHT
Procedure, shortened: as §1

[3] = Oct1+/+ mice, i.v. once weekly for 3 weeks
[4] = Oct1-/- mice, i.v. once weekly for 3 weeks
[5] = OCT1 KO mice, 1 h after IV 8 mg/kg
[6] = OCT1 WT mice, 1 h after IV 8 mg/kg

SMILES: [NH3+][Pt-2]([NH3+])([Cl])[n+]1ccccc1 (stereo not drawn) [CDPCP, cis-diammine(pyridine)chloroplatinum(II)]
- Kidney histopathological examination (affected/examined animals) (Oct1+/+ and Oct1-/- mice; OCT1+/+ mice): Normal (4/4)
- Liver histopathological examination (affected/examined animals) (Oct1+/+ and Oct1-/- mice; OCT1+/+ mice): Severe swollen hepatocytes (3/4); Mild swollen hepatocytes(1/4)
- Kidney histopathological examination (affected/examined animals) (Oct1+/+ and Oct1-/- mice; OCT1-/- mice): Kidney tube protein contents (3/4); kidney hyaline necrosis (1/4)
- Liver histopathological examination (affected/examined animals) (Oct1+/+ and Oct1-/- mice; OCT1-/- mice): Mild swollen hepatocytes(1/4)
- serum BUN levels vs saline (Oct1+/+ and Oct1-/- mice; Oct1+/+ mice): significantly reduced
- actual liver weight (Oct1+/+ and Oct1-/- mice; [3]): 1.23 g
- liver-to-body-weight ratio increase compared with saline-treated mice (Oct1+/+ and Oct1-/- mice; [3]): 28.8%
- serum glucose levels (Oct1+/+ and Oct1-/- mice; Oct1+/+ mice, vs saline): significant increase
- total serum protein levels (Oct1+/+ and Oct1-/- mice; Oct1+/+ mice, vs saline): significant decrease
- serum BUN vs saline (Oct1+/+ and Oct1-/- mice; Oct1-/- mice): not affected
- actual liver weight (Oct1+/+ and Oct1-/- mice; [4]): 1.02 g
- liver-to-body-weight ratio increase compared with saline-treated mice (Oct1+/+ and Oct1-/- mice; [4]): 14.7%
- serum creatinine levels vs saline (Oct1+/+ and Oct1-/- mice; both Oct1+/+ and Oct1-/- mice): not significantly different
- dose resulting in significant changes in body weight, liver-to-body-weight ratio, liver function and hematology (Oct1+/+ and Oct1-/- mice; dose-range finding toxicity study): ≥ 90 mg/kg
- histological examination of intestine (Oct1+/+ and Oct1-/- mice; either Oct1+/+ or Oct1-/- mice): no signs of intestinal toxicity
- activities of ALT, AST and ALKP (Oct1+/+ and Oct1-/- mice; either Oct1+/+ or Oct1-/- mice, i.v. once weekly for 3 weeks): not affected
- body weight loss in Oct1-/- mice compared with Oct1+/+ mice (Oct1+/+ and Oct1-/- mice; i.v. once weekly for 3 weeks): much greater
- ALT (Oct1+/+ and Oct1-/- mice; wild-type mice, 120 mg/kg, dose-finding studies (data not shown)): significant increases
- uptake of platinum (HEK-MOCK cells): 27.4 ± 7.43 pmol/mg protein/hr
- total platinum in plasma, fold higher in Oct1-/- than wild-type mice ([1]; 1 h after 8 mg/kg): 1.3 fold
- Brain Absolute platinum, OCT1 WT/KO ratio ([1]; 1 h after IV 8 mg/kg): 0.9
- Brain Normalized platinum, OCT1 WT/KO ratio ([1]; 1 h after IV 8 mg/kg): 1.2
- Heart Absolute platinum, OCT1 WT/KO ratio ([1]; 1 h after IV 8 mg/kg): 0.6**
- Heart Normalized platinum, OCT1 WT/KO ratio ([1]; 1 h after IV 8 mg/kg): 0.8*
- Intestine Absolute platinum, OCT1 WT/KO ratio ([1]; 1 h after IV 8 mg/kg): 2.8*
- Kidney Absolute platinum, OCT1 WT/KO ratio ([1]; 1 h after IV 8 mg/kg): 0.7*
- Kidney Normalized platinum, OCT1 WT/KO ratio ([1]; 1 h after IV 8 mg/kg): 1.0
- Liver Absolute platinum, OCT1 WT/KO ratio ([1]; 1 h after IV 8 mg/kg): 2.1**
- Muscle Absolute platinum, OCT1 WT/KO ratio ([1]; 1 h after IV 8 mg/kg): 0.8*
- Muscle Normalized platinum, OCT1 WT/KO ratio ([1]; 1 h after IV 8 mg/kg): 1.0
- Plasma platinum, OCT1 WT/KO ratio ([1]; 1 h after IV 8 mg/kg): 0.8**
- Brain Absolute platinum [1, 5]: 0.487 ± 0.128 pmol/g tissue
- Heart Absolute platinum [1, 5]: 15.4 ± 1.83 pmol/g tissue
- Intestine Absolute platinum [1, 5]: 32.3 ± 14.2 pmol/g tissue
- Kidney Absolute platinum [1, 5]: 44.3 ± 11.5 pmol/g tissue
- Liver Absolute platinum [1, 5]: 38.2 ± 8.51 pmol/g tissue
- Muscle Absolute platinum [1, 5]: 2.08 ± 0.292 pmol/g tissue
- Plasma platinum [1, 5]: 17.2 ± 2.11 µM
- Brain Normalized platinum [1, 5]: 0.0282 ± 0.00518 ml/g tissue
- Heart Normalized platinum [1, 5]: 0.898 ± 0.0813 ml/g tissue
- Intestine Normalized platinum [1, 5]: 1.84 ± 0.571 ml/g tissue
- Kidney Normalized platinum [1, 5]: 2.47 ± 0.552 ml/g tissue
- Liver Normalized platinum [1, 5]: 2.23 ± 0.440 ml/g tissue
- Muscle Normalized platinum [1, 5]: 0.122 ± 0.0201 ml/g tissue
- Brain Absolute platinum [1, 6]: 0.436 ± 0.116 pmol/g tissue
- Heart Absolute platinum [1, 6]: 9.77 ± 1.20 pmol/g tissue
- Intestine Absolute platinum [1, 6]: 90.9 ± 28.0 pmol/g tissue
- Kidney Absolute platinum [1, 6]: 32.1 ± 2.93 pmol/g tissue
- Liver Absolute platinum [1, 6]: 81.8 ± 9.31 pmol/g tissue
- Muscle Absolute platinum [1, 6]: 1.62 ± 0.144 pmol/g tissue
- Plasma platinum [1, 6]: 13.5 ± 1.72 µM
- Brain Normalized platinum [1, 6]: 0.0328 ± 0.0114 ml/g tissue
- Heart Normalized platinum [1, 6]: 0.725 ± 0.0747 ml/g tissue
- Intestine Normalized platinum [1, 6]: 7.13 ± 2.47 ml/g tissue
- Kidney Normalized platinum [1, 6]: 2.40 ± 0.374 ml/g tissue
- Liver Normalized platinum [1, 6]: 6.09 ± 0.792 ml/g tissue
- Muscle Normalized platinum [1, 6]: 0.121 ± 0.0118 ml/g tissue
- uptake of platinum (human OCT1): 852 ± 135 pmol/mg protein/hr
- hepatocellular uptake, wild-type as fold of Oct1-/- ([2]; 10 μM, 1 hr): 2.9 fold
- hepatocellular uptake ([2]; hepatocytes from Oct1-/- mice, 10 μM, 1 hr): 87.8 ± 7.61 pmol/mg protein/hr
- hepatocellular uptake ([2]; hepatocytes from Oct1-/- mice, 10 μM, 1 hr, co-incubation with disopyramide 150 μM): 95.8 ± 17.6 pmol/mg protein/hr
- hepatocellular uptake ([2]; hepatocytes from Oct1 wild-type mice, 10 μM, 1 hr): 251 ± 94.6 pmol/mg protein/hr
- hepatocellular uptake ([2]; hepatocytes from Oct1 wild-type mice, 10 μM, 1 hr, co-incubation with disopyramide 150 μM): 55.9 ± 1.41 pmol/mg protein/hr
- fold decrease in platinum uptake by disopyramide ([2]; hepatocytes from Oct1 wild-type mice, disopyramide 150 μM): 4.5 fold
- uptake of platinum (mouse Oct1; HEK-mOct1 cells): 1470 ± 66.6 pmol/mg protein/hr
- uptake of platinum, fold greater than in HEK-MOCK cells (mouse Oct1; HEK-mOct1 vs HEK-MOCK): 53 fold

— PMC3040319 (Pharmaceutical Research, 2010)
